Laboratory results: ChEMBL document CHEMBL1150425, “Parallel one-pot synthesis and structure-activity relationship study of symmetric formimidoester disulfides as a novel class of potent non-nucleoside HIV-1 reverse transcriptase inhibitors” (Bioorg Med Chem, 2008)

Assays:
[1] = Cytotoxicity against human MT4 cells by MTT method; type: cell-based
In short: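 Mock-infected MT-4 cells, run in parallel with the antiviral test; CC50 = concentration reducing viability by 50%, read by MTT. Triplicate samples.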

[2] = Selectivity index, ratio of CC50 for human MT4 cells to EC50 for HIV1 cells; type: toxicity, cell-based; conditions: read-out: Ratio CC50/EC50
In short: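 Ratio of CC50 (mock-infected MT-4 viability, MTT) to EC50 (50% protection of MT-4 cells from HIV-1 cytopathogenicity, MTT), both taken from the same parallel cell-based run.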

[3] = system: Human immunodeficiency virus 1; assay: Antiviral activity against HIV1 in MT4 cells assessed as reduction of virus induced cytopathogenicity by MTT method; type: functional, organism-based; conditions: Human immunodeficiency virus 1, MT4
In short: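 MT-4 cells infected with wild-type HIV-1; EC50 = concentration giving 50% protection of cells from virus-induced cytopathogenicity, viability read by MTT. Triplicate samples.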

[4] = system: Human immunodeficiency virus 1; assay: Antiviral activity against HIV1 with reverse transcriptase Y181C mutation; type: functional, organism-based
In short: (§1)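 MT-4 cells infected with the mutant HIV-1 strain; protection from virus-induced cytopathogenicity read by MTT. EC50 is the concentration (µM) giving 50% protection. Cytotoxicity was assayed in parallel on mock-infected MT-4 cells by MTT. Triplicate samples.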

[5] = system: Human immunodeficiency virus 1; assay: Antiviral activity against HIV1 with reverse transcriptase K103R mutation; type: functional, organism-based; in short: as §1

Structure (SMILES) | CC50 [1] [µM] | selectivity ratio [2] | EC50 [3] [µM] | EC50 [4] [µM] | EC50 [5] [µM]
O=C1c2ccccc2C(=O)N1CCO/C(=N\Cc1ccccc1)SS/C(=N/Cc1ccccc1)OCCN1C(=O)c2ccccc2C1=O | > 100 | > 14 | 7 |  | 
Cc1cc(C)cc(/N=C(\OCCN2C(=O)c3ccccc3C2=O)SS/C(=N/c2cc(C)cc(C)c2)OCCN2C(=O)c3ccccc3C2=O)c1 | > 100 | > 33 | 3 |  | 
O=C1c2ccccc2C(=O)N1CCO/C(=N\c1cccc(Cl)c1Cl)SS/C(=N/c1cccc(Cl)c1Cl)OCCN1C(=O)c2ccccc2C1=O | 37 | 2.1 | 18 |  | 
COc1ccc(/N=C(\OCCN2C(=O)c3ccccc3C2=O)SS/C(=N/c2ccc(OC)cc2)OCCN2C(=O)c3ccccc3C2=O)cc1 | 90 | 1500 | 0.06 |  | 
O=C1c2ccccc2C(=O)N1CCO/C(=N\c1ccccc1Cl)SS/C(=N/c1ccccc1Cl)OCCN1C(=O)c2ccccc2C1=O | 9 | < 1 | > 9 |  | 
N#Cc1ccc(/N=C(\OCCN2C(=O)c3ccccc3C2=O)SS/C(=N/c2ccc(C#N)cc2)OCCN2C(=O)c3ccccc3C2=O)cc1 | > 100 | > 1000 | 0.1 |  | 
COc1cccc(/N=C(\OCCN2C(=O)c3ccccc3C2=O)SS/C(=N/c2cccc(OC)c2)OCCN2C(=O)c3ccccc3C2=O)c1 | 80 | 61 | 1.3 |  | 
O=C1c2ccccc2C(=O)N1CCO/C(=N\c1cc(Cl)cc(Cl)c1)SS/C(=N/c1cc(Cl)cc(Cl)c1)OCCN1C(=O)c2ccccc2C1=O | 42 | < 1 | > 42 |  | 
Cc1ccc(/N=C(\OCCN2C(=O)c3ccccc3C2=O)SS/C(=N/c2ccc(C)c(Cl)c2)OCCN2C(=O)c3ccccc3C2=O)cc1Cl | > 100 | > 500 | 0.2 |  | 
O=C1c2ccccc2C(=O)N1CCO/C(=N\c1ccc(Cl)c([N+](=O)[O-])c1)SS/C(=N/c1ccc(Cl)c([N+](=O)[O-])c1)OCCN1C(=O)c2ccccc2C1=O | 18 | 257 | 0.07 |  | 
O=C1c2ccccc2C(=O)N1CCO/C(=N\c1ccc(Cl)c(Cl)c1)SS/C(=N/c1ccc(Cl)c(Cl)c1)OCCN1C(=O)c2ccccc2C1=O | > 100 | > 14 | 7 |  | 
O=C1c2ccccc2C(=O)N1CCO/C(=N\c1cc(Cl)ccc1Cl)SS/C(=N/c1cc(Cl)ccc1Cl)OCCN1C(=O)c2ccccc2C1=O | > 100 |  | > 100 |  | 
O=C1c2ccccc2C(=O)N1CCO/C(=N\c1cc(F)ccc1F)SS/C(=N/c1cc(F)ccc1F)OCCN1C(=O)c2ccccc2C1=O | 52 | 40 | 1.3 |  | 
Cc1ccc(/N=C(\OCCN2C(=O)c3ccccc3C2=O)SS/C(=N/c2ccc(C)cc2)OCCN2C(=O)c3ccccc3C2=O)cc1 | 21 | 525 | 0.04 |  | 
O=C1c2ccccc2C(=O)N1CCO/C(=N\c1cccc(Br)c1)SS/C(=N/c1cccc(Br)c1)OCCN1C(=O)c2ccccc2C1=O | 89 | 15 | 6 |  | 
Cc1ccccc1/N=C(\OCCN1C(=O)c2ccccc2C1=O)SS/C(=N/c1ccccc1C)OCCN1C(=O)c2ccccc2C1=O | 11 | < 1 | > 11 |  | 
O=C1c2ccccc2C(=O)N1CCO/C(=N\c1ccc(F)cc1F)SS/C(=N/c1ccc(F)cc1F)OCCN1C(=O)c2ccccc2C1=O | 27 | 541 | 0.05 |  | 
Cc1cc(Br)cc(C)c1/N=C(\OCCN1C(=O)c2ccccc2C1=O)SS/C(=N/c1c(C)cc(Br)cc1C)OCCN1C(=O)c2ccccc2C1=O | > 100 |  | > 100 |  | 
Cc1ccc2c(c1)C(=O)N(CCO/C(=N\c1ccc(Br)cc1)SS/C(=N/c1ccc(Br)cc1)OCCN1C(=O)c3ccc(C)cc3C1=O)C2=O | > 100 | > 77 | 1.3 |  | 
O=C1c2ccccc2C(=O)N1CCO/C(=N\c1ccc(I)cc1)SS/C(=N/c1ccc(I)cc1)OCCN1C(=O)c2ccccc2C1=O | 48 | 1600 | 0.03 |  | 

Structure (SMILES) | CC50 [1] [µM] | selectivity ratio [2] | EC50 [3] [µM] | EC50 [4] [µM] | EC50 [5] [µM]
O=C1c2ccccc2C(=O)N1CCO/C(=N\c1cccc(Cl)c1)SS/C(=N/c1cccc(Cl)c1)OCCN1C(=O)c2ccccc2C1=O | 36 | 90 | 0.4 |  | 
O=C1c2ccccc2C(=O)N1CCO/C(=N\c1cccc(F)c1)SS/C(=N/c1cccc(F)c1)OCCN1C(=O)c2ccccc2C1=O | 38 | 7.6 | 5 |  | 
O=C1c2ccccc2C(=O)N1CCO/C(=N\c1ccc(C(F)(F)F)cc1)SS/C(=N/c1ccc(C(F)(F)F)cc1)OCCN1C(=O)c2ccccc2C1=O | > 100 | > 1000 | 0.1 |  | 
O=C1Nc2ccc(Cl)cc2C(C#CC2CC2)(C(F)(F)F)O1 (single isomer, unassigned) [EFAVIRENZ] |  |  |  | 0.01 | 0.04
O=C1c2ccccc2C(=O)N1CCO/C(=N\c1cccc([N+](=O)[O-])c1)SS/C(=N/c1cccc([N+](=O)[O-])c1)OCCN1C(=O)c2ccccc2C1=O | > 100 | > 143 | 0.7 |  | 
CC(=O)c1ccc(/N=C(\OCCN2C(=O)c3ccccc3C2=O)SS/C(=N/c2ccc(C(C)=O)cc2)OCCN2C(=O)c3ccccc3C2=O)cc1 | > 100 | > 4.2 | 24 |  | 
c1ccc(CCO/C(=N\c2ccccc2)SS/C(=N/c2ccccc2)OCCc2ccccc2)cc1 | 70 | 6.4 | 11 |  | 
O=C1c2ccccc2C(=O)N1CCO/C(=N\c1ccccc1F)SS/C(=N/c1ccccc1F)OCCN1C(=O)c2ccccc2C1=O | 43 | 36 | 1.2 |  | 
O=C1c2ccccc2C(=O)N1CCO/C(=N\c1ccc(Cl)c(C(F)(F)F)c1)SS/C(=N/c1ccc(Cl)c(C(F)(F)F)c1)OCCN1C(=O)c2ccccc2C1=O | > 100 | > 3.6 | 28 |  | 
O=C1c2ccccc2C(=O)N1CCO/C(=N\c1ccc(Cl)cc1)SS/C(=N/c1ccc(Cl)cc1)OCCN1C(=O)c2ccccc2C1=O | 88 | 5500 | 0.02 |  | 
O=C1c2ccccc2C(=O)N1CCO/C(=N\c1cc(F)cc(F)c1)SS/C(=N/c1cc(F)cc(F)c1)OCCN1C(=O)c2ccccc2C1=O | 37 | < 1 | > 37 |  | 
O=C1c2ccccc2C(=O)N1CCO/C(=N\c1cccc(C(F)(F)F)c1)SS/C(=N/c1cccc(C(F)(F)F)c1)OCCN1C(=O)c2ccccc2C1=O | 22 | 9.6 | 2.3 |  | 
O=C1c2ccccc2C(=O)N1CCO/C(=N\C1CC1)SS/C(=N/C1CC1)OCCN1C(=O)c2ccccc2C1=O | > 100 |  | > 100 |  | 
O=C1c2ccccc2C(=O)N1CCCO/C(=N\c1ccc(Br)cc1)SS/C(=N/c1ccc(Br)cc1)OCCCN1C(=O)c2ccccc2C1=O | > 100 |  | > 100 |  | 
O=C1c2ccccc2C(=O)N1CCO/C(=N\c1ccccc1)SS/C(=N/c1ccccc1)OCCN1C(=O)c2ccccc2C1=O | 80 | 229 | 0.35 |  | 
O=C1c2ccccc2C(=O)N1CCO/C(=N\c1ccc(Cl)cc1Cl)SS/C(=N/c1ccc(Cl)cc1Cl)OCCN1C(=O)c2ccccc2C1=O | > 100 | > 25 | 4 |  | 
O=C1c2ccccc2C(=O)N1CCO/C(=N\c1cccc2ccccc12)SS/C(=N/c1cccc2ccccc12)OCCN1C(=O)c2ccccc2C1=O | > 100 | > 13 | 8 |  | 
O=C1c2ccccc2C(=O)N1CCO/C(=N\c1c(F)cc(F)cc1F)SS/C(=N/c1c(F)cc(F)cc1F)OCCN1C(=O)c2ccccc2C1=O | 39 | 33 | 1.2 |  | 
O=C1c2ccccc2C(=O)N1CCO/C(=N\c1ccc(F)cc1)SS/C(=N/c1ccc(F)cc1)OCCN1C(=O)c2ccccc2C1=O | 29 | 1450 | 0.02 |  | 
